Among the data in ChEMBL document CHEMBL1123488, “Agents for the treatment of brain edema. 2. [(2,3,9,9a-Tetrahydro-3-oxo-9a-substituted-1H-fluoren-7-yl)oxy]+ ++alkanoi c acids and some of their analogues” (J Med Chem, 1986) are IC50, Distribution and pKa values, retold here.

Some results are limits rather than exact numbers.

The species entered for one data set is Felis catus. Nature of the data set: In vitro concentration required for 50% inhibition of swelling of cat cerebrocortical slices. The format is functional. The note with it: read-out: I50. The method in brief:
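Cat cortical slices were weighed and incubated 60 min at 22 °C in 27 mM K+ medium, with HCO3- added for the last 40 min and inhibitor present throughout. Swelling = (final − initial wet weight)/initial wet weight × 100. The HCO3−-dependent increment was taken as the target. I50 is the molarity giving 50% inhibition, read from the concentration–response curve.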

Data set [1] in a line: % distribution in octanol versus pH7.4 buffer. The note with it: pH 7.4. It is filed as physicochemical.
Data set [2] can be described thus: Dissociation constant (pKa) (determined in 30% EtOH). The format is physicochemical.

As for `CCC12CCC(=O)C=C1c1c(cc(OCC(=O)OCC(=O)O)c(Cl)c1Cl)C2` (stereo in doubt; (+)-16b-8), the IC50 in the data set filed under Felis catus came out at 3 nM. Further, in data set [1], the Distribution stood at 83%.

Consider `CCOC(=O)COc1cc2c(c(Cl)c1Cl)C1=CC(=O)CCC1(CC)C2` (single isomer, unassigned; (-)), for which the IC50 in the data set filed under Felis catus is > 10000 nM.

The compound `CCCC12CCC(=O)C=C1c1ccc(OCC(=O)O)cc1C2` (configuration not stated) gave a pKa in data set [2] of 4.05. In addition, in the data set listed under Felis catus (Felis catus), the IC50 was found to be 50 nM. The Distribution in data set [1] came to 49%.

In the case of `CCOC(=O)COc1cc2c(c(Cl)c1Cl)C1=CC(=O)CCC1(CC)C2` (single isomer, unassigned; (+)), the IC50 in the data set listed under Felis catus was 0.1 nM. Further, the Distribution in data set [1] is > 99.9%.

On to `CC(C)C12CCC(=O)C=C1c1c(cc(OCC(=O)O)c(Cl)c1Cl)C2` (configuration not stated), for which the pKa in data set [2] stood at 3.83. Further, in the data set listed under Felis catus (Felis catus), the IC50 is > 100 nM. This compound also came in with a Distribution in data set [1] of 89%.

In data set [2], `CCCC12CCC(=O)C=C1c1c(cc(OCC(=O)OC(C)(C)C(=O)O)c(Cl)c1Cl)C2` (single isomer, unassigned; (+)) showed a pKa of 3.8. Besides, in the data set listed under Felis catus (Felis catus), the IC50 came to 0.004 nM. In addition, in data set [1], the Distribution was found to be 98%.

`C=CC12CCC(=O)C=C1c1c(cc(OCC(=O)O)c(Cl)c1Cl)C2` (configuration not stated) had a pKa in data set [2] of 3.5. In addition, in the data set filed under Felis catus (Felis catus), the IC50 was > 10 nM. This compound also registered a Distribution in data set [1] of 70%.

As for `CCC12CCC(=O)C=C1c1c(cc(OCC(=O)OC(C)(C)C(=O)O)c(Cl)c1Cl)C2` (stereo in doubt; (+)-16b-9), the IC50 in the data set listed under Felis catus turned out to be 0.5 nM. For the same compound, the Distribution in data set [1] came to 96%.

`CCCC12CCC(=O)C=C1c1c(cc(OCC(=O)OC(CC)(CC)C(=O)O)c(Cl)c1Cl)C2` (single isomer, unassigned; (+)): in data set [2], the pKa was 3.4. Moreover, in the data set filed under Felis catus (Felis catus), the IC50 amounted to 0.04 nM. Besides, the Distribution in data set [1] is given as > 99.9%.

For `CCC12CCC(=O)C=C1c1c(cc(OCC(=O)OC)c(Cl)c1Cl)C2` (configuration not stated), the IC50 in the data set filed under Felis catus (Felis catus) is 20 nM. The Distribution in data set [1] is listed as 99.5%.

The compound `CCCC12CCC(=O)C(C)=C1c1c(cc(OCC(=O)O)c(Cl)c1Cl)C2` (configuration not stated) came in with a pKa in data set [2] of 3.5. The IC50 in the data set listed under Felis catus (Felis catus) is > 100 nM. Further, in data set [1], the Distribution is on record as 98%.

In the case of `CCCC12CCC(=O)C=C1c1c(cc(OCCCC(=O)O)c(Cl)c1Cl)C2` (configuration not stated), in data set [2], the pKa turned out to be 3.7. Also, the IC50 in the data set filed under Felis catus (Felis catus) came to 3 nM. The Distribution in data set [1] was determined as 99.8%.

On to `CCC12CCC(=O)C=C1c1c(cc(OCCCC(=O)O)c(Cl)c1Cl)C2` (configuration not stated), for which the pKa in data set [2] worked out at 3.7. The IC50 in the data set listed under Felis catus (Felis catus) is > 10000 nM. Also, in data set [1], the Distribution stood at 99.2%.

In turn, `CCC12CCC(=O)C=C1c1c(cc(OCC(=O)OCCN3CCOCC3)c(Cl)c1Cl)C2` (configuration not stated) registered a pKa in data set [2] of 5.08. For the same compound, the IC50 in the data set filed under Felis catus (Felis catus) is > 10 nM. In data set [1], this compound gave a Distribution of 98.6%.

Regarding `CCC12CCC(=O)C=C1c1c(cc(OCC(=O)OCc3cccnc3)c(Cl)c1Cl)C2` (configuration not stated), in data set [2], the pKa was determined as 3.32. Further, the IC50 in the data set listed under Felis catus (Felis catus) was found to be 0.1 nM. Besides, in data set [1], the Distribution is recorded as > 99.9%.

`CCC12CCC(=O)C=C1c1c(cc(OCC(=O)O)c(Cl)c1Cl)C2` (stereo in doubt; 5b): the IC50 in the data set filed under Felis catus was 30 nM.

For the compound `CCC12CCC(=O)C=C1c1c(cc(OCC(=O)OCC(C)=O)c(Cl)c1Cl)C2` (configuration not stated), the IC50 in the data set listed under Felis catus (Felis catus) amounted to 1 nM. Further, in data set [1], the Distribution is listed as > 99.9%.

`CCCC12CC(=O)C=C1c1c(cc(OCC(=O)O)c(Cl)c1Cl)C2` (configuration not stated) returned a pKa in data set [2] of 3.84. For the same compound, the IC50 in the data set listed under Felis catus (Felis catus) was determined as 100 nM. The same compound came in with a Distribution in data set [1] of 88%.

Take `CCCC12CCC(C(C)=O)=C1c1c(cc(OCC(=O)O)c(Cl)c1Cl)C2` (configuration not stated): the pKa in data set [2] came to 4.1. The IC50 in the data set filed under Felis catus (Felis catus) is 100 nM. Moreover, the Distribution in data set [1] worked out at 95%.

As for `CCC12CCC(=O)C=C1c1c(cc(OCC(=O)OCC3CCC(CO)O3)c(Cl)c1Cl)C2` (configuration not stated), in the data set filed under Felis catus (Felis catus), the IC50 amounted to 1000 nM. Also, the Distribution in data set [1] amounted to 99.7%.

For `CCC12CCC(=O)C=C1c1c(cc(OCC(=O)O)c(Cl)c1Cl)C2` (stereo in doubt; (-)-5b), in data set [2], the pKa was determined as 3.6. Also, in the data set listed under Felis catus, the IC50 came out at 30000 nM. This compound returned a Distribution in data set [1] of 81%.

`CCC12CCC(=O)C=C1c1c(cc(OCc3nn[nH]n3)c(Cl)c1Cl)C2` (configuration not stated) returned a pKa in data set [2] of 3.72. Further, the IC50 in the data set listed under Felis catus (Felis catus) is > 100 nM. The Distribution in data set [1] was found to be 95%.

For `CCC12CCC(=O)C=C1c1c(cc(OCC(=O)OCC3COC(C)(C)O3)c(Cl)c1Cl)C2` (configuration not stated), the IC50 in the data set filed under Felis catus (Felis catus) is > 10 nM. Besides, the Distribution in data set [1] is 99.9%.

Compound `CCCC12CCC(=O)C=C1c1c(cc(O)c(Cl)c1Cl)C2` (single isomer, unassigned; (+)) returned a pKa in data set [2] of 6.18. Besides, in the data set listed under Felis catus (Felis catus), the IC50 is > 10000 nM. The compound further returned a Distribution in data set [1] of 11%.

Compound `CCCC12CCC(=O)C=C1c1c(cc(OCC(=O)O)c(Cl)c1Cl)C2` (stereo in doubt; 5c) showed a pKa in data set [2] of 3.6. For the same compound, the IC50 in the data set listed under Felis catus was found to be 0.04 nM. In data set [1], this compound yielded a Distribution of 93%.

In data set [2], `CCC12C=CC(=O)C=C1c1c(cc(OCC(=O)O)c(Cl)c1Cl)C2` (configuration not stated) had a pKa of 3.7. Besides, the IC50 in the data set filed under Felis catus (Felis catus) is > 10 nM. Further, in data set [1], the Distribution came to 79%.

In data set [2], `CCC12CCC(=O)C=C1c1c(cc(OCC(=O)OCC(=O)O)c(Cl)c1Cl)C2` (stereo in doubt; 16b-8) had a pKa of 3.8. In the data set filed under Felis catus (Felis catus), the IC50 stood at 6 nM. The Distribution in data set [1] is 91%.

In data set [2], `CCC12CCC(=O)C=C1c1c(cc(OCC(=O)OC(C)(C)C(=O)O)c(Cl)c1Cl)C2` (stereo in doubt; 16b-9) yielded a pKa of 3.8. In the data set filed under Felis catus (Felis catus), the IC50 was found to be 1 nM. The compound further showed a Distribution in data set [1] of 95%.

`CCCC12CCC(=O)C=C1c1c(cc(OCC(=O)OC)c(Cl)c1Cl)C2` (configuration not stated): the IC50 in the data set listed under Felis catus (Felis catus) is 0.002 nM. For the same compound, the Distribution in data set [1] is on record as > 99.9%.

In data set [2], `CC12CCC(=O)C=C1c1c(cc(OCC(=O)O)c(Cl)c1Cl)C2` (configuration not stated) came in with a pKa of 3.75. Also, the IC50 in the data set listed under Felis catus (Felis catus) was determined as 10 nM. Also, in data set [1], the Distribution stood at 62%.

`CCOC(=O)COc1cc2c(c(Cl)c1Cl)C1=CC(=O)CCC1(CC)C2` (stereo in doubt; 16b-1): the IC50 in the data set filed under Felis catus was 0.2 nM. Besides, in data set [1], the Distribution was > 99.8%.

On to `CCCCC12CCC(=O)C=C1c1c(cc(OCC(=O)O)c(Cl)c1Cl)C2` (configuration not stated), for which the pKa in data set [2] stood at 3.5. Also, the IC50 in the data set listed under Felis catus (Felis catus) is > 10 nM. In data set [1], this compound returned a Distribution of 98%.

In the case of `CCCC12CCC(=O)C=C1c1c(cc(OCC(=O)NN(C)C)c(Cl)c1Cl)C2` (configuration not stated), the pKa in data set [2] was 3.9. Moreover, in the data set listed under Felis catus (Felis catus), the IC50 was > 100 nM. For the same compound, in data set [1], the Distribution is 99.7%.

In data set [2], `CCCC12CCC(=O)C=C1c1c(cc(OCC(=O)O)c(C)c1C)C2` (configuration not stated) returned a pKa of 4.3. In the data set filed under Felis catus (Felis catus), the IC50 turned out to be 100 nM. Moreover, the Distribution in data set [1] is recorded as 49%.

`CCCC12CCC(=O)C=C1c1c(cc(SCC(=O)O)c(Cl)c1Cl)C2` (configuration not stated) came in with a pKa in data set [2] of 4.7. In addition, the IC50 in the data set filed under Felis catus (Felis catus) is > 1000 nM. Moreover, the Distribution in data set [1] came out at 99%.

Take `CCC12CCC(=O)C=C1c1c(cc(OCC(=O)O)c(Cl)c1Cl)C2` (single isomer, unassigned; (+)): in the data set listed under Felis catus, the IC50 turned out to be 10 nM.

Compound `O=C(O)COc1cc2c(c(Cl)c1Cl)C1=CC(=O)CCC1(C1CCCC1)C2` (configuration not stated) came in with a pKa in data set [2] of 3.83. Further, the IC50 in the data set listed under Felis catus (Felis catus) worked out at 1 nM. In addition, the Distribution in data set [1] is 97%.

On to `CCCC12CCC(=O)C=C1c1c(cc(OCC(=O)NCCN(C)C)c(Cl)c1Cl)C2` (configuration not stated), for which, in data set [2], the pKa came to 7.7. Further, in the data set filed under Felis catus (Felis catus), the IC50 is > 1000 nM. For the same compound, the Distribution in data set [1] came to 99.7%.

Take `CCC12CCC(=O)C=C1c1c(cc(OCC(=O)OCCCO)c(Cl)c1Cl)C2` (configuration not stated): the IC50 in the data set listed under Felis catus (Felis catus) was determined as 0.7 nM. Besides, in data set [1], the Distribution stood at 99.3%.

With `CCCC12CCC(=O)C=C1c1c(cc(OCC(=O)O)c(Cl)c1Cl)C2` (single isomer, unassigned; (-)), in the data set listed under Felis catus, the IC50 was 10000 nM.
